The subject of experiment [1] is Staphylococcus aureus. Description: Antibacterial activity against Staphylococcus aureus ATCC 25923 assessed as inhibition zone after 18 hrs by disk diffusion method. Type of experiment: functional, organism-based. Summed up:
(§1)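 Samples were prepared at 10 mg/mL in water, and 50 µL was applied to 8 mm paper disks. Disks were placed on Mueller-Hinton agar in 9 cm dishes, pre-inoculated with a suspension made from one colony in distilled water. Plates were incubated 18 h at 37 °C, then the inhibition zone was measured.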
Background: A growth-free zone around the sample is the usual read-out of agar diffusion tests.

The test system of experiment [2] is Enterococcus faecalis. Description: Antibacterial activity against Enterococcus faecalis ATCC 29212 assessed as inhibition zone after 18 hrs by disk diffusion method. In kind it is functional, organism-based. The procedure, abridged: as §1
Experiment [3] relates to Escherichia coli. Description: Antibacterial activity against Escherichia coli ATCC 25922 assessed as inhibition zone after 18 hrs by disk diffusion method. Type of experiment: functional, organism-based. Summed up: as §1
The subject of experiment [4] is Pseudomonas aeruginosa. Description: Antibacterial activity against Pseudomonas aeruginosa ATCC 27853 assessed as inhibition zone after 18 hrs by disk diffusion method. Type of experiment: functional, organism-based. Summed up:
as §1

The test system of experiment [5] is Enterococcus faecalis. Description: Antibacterial activity against Enterococcus faecalis ATCC 29212 assessed as clear zone after 18 hrs by TLC bioautography. Type of experiment: functional, organism-based. The procedure, abridged: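 After the TLC run, the solvent was evaporated. Plates were overlaid with Mueller-Hinton agar seeded with bacteria in nutrient broth and incubated 18 h at 37 °C in a humidified chamber. They were then sprayed with p-iodonitrotetrazolium bromide (2 mg/mL) and incubated 2 h. Clear zones were scored as antibacterial activity.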

The test system of experiment [6] is Staphylococcus aureus. Briefly: Antibacterial activity against Staphylococcus aureus assessed as growth inhibition by liquid microdilution assay. In kind it is functional. Summed up:
(§2)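 MIC was determined by liquid broth microdilution growth inhibition against standard strains.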
Background: Broth dilution looks for growth in wells or tubes with falling amounts of substance.

The test system of experiment [7] is Enterococcus faecalis. Description: Antibacterial activity against Enterococcus faecalis assessed as growth inhibition by liquid microdilution assay. Type of experiment: functional. Summed up: as §2
Experiment [8] relates to Escherichia coli. Briefly: Antibacterial activity against Escherichia coli assessed as growth inhibition by liquid microdilution assay. In kind it is functional. The procedure, abridged: as §2
Experiment [9] relates to Pseudomonas aeruginosa. Description: Antibacterial activity against Pseudomonas aeruginosa as growth inhibition by liquid microdilution assay. In kind it is functional. Summed up: as §2

Our source for the inhibition and MIC values is ChEMBL document CHEMBL1687891, “Triterpenoid saponins from Symplocos lancifolia” (2011).

Converted amounts (≈) assume the structure as drawn. The source made the active and inactive calls. The calls are words filed in the database; no cut-off is given here.

Take `C[C@@H]1O[C@@H](O[C@H]2C(OC(=O)[C@]34CCC(C)(C)C[C@H]3C3=CC[C@@H]5[C@@]6(C)C[C@@H](O)[C@H](O[C@@H]7O[C@H](CO)[C@@H](O)[C@H](O)[C@H]7O)[C@@](C)(CO)[C@@H]6CC[C@@]5(C)[C@]3(C)CC4)O[C@H](CO)[C@@H](O)[C@@H]2O)[C@H](O)[C@H](O)[C@H]1O` (stereo partly drawn): the inhibition entry in the experiment with Staphylococcus aureus [1], in the experiment on Enterococcus faecalis [2], in the experiment on Escherichia coli [3], in the experiment on Pseudomonas aeruginosa [4] and in the experiment on Enterococcus faecalis [5] was “Active” throughout.
In the case of `C[C@@H]1O[C@@H](O[C@H]2[C@H](OC(=O)[C@]34CCC(C)(C)C[C@H]3C3=CC[C@@H]5[C@@]6(C)C[C@@H](O)[C@H](O[C@@H]7O[C@H](CO)[C@@H](O)[C@H](O)[C@H]7O)C(C)(C)[C@@H]6CC[C@@]5(C)[C@]3(C)CC4)O[C@H](CO)[C@@H](O)[C@@H]2O)[C@H](O)[C@H](O)[C@H]1O`, the inhibition entry in the experiment on Staphylococcus aureus [1], in the experiment with Enterococcus faecalis [2], in the experiment with Escherichia coli [3], in the experiment with Pseudomonas aeruginosa [4] and in the experiment with Enterococcus faecalis [5] was “Active” throughout.
Consider `C[C@H]1[C@H](C)CC[C@]2(C(=O)OC3O[C@H](CO)[C@@H](O)[C@H](O)[C@H]3O[C@@H]3O[C@@H](C)[C@H](O)[C@@H](O)[C@H]3O)CC[C@]3(C)C(=CC[C@@H]4[C@@]5(C)C[C@@H](O)[C@H](O[C@@H]6O[C@H](CO)[C@@H](O)[C@H](O)[C@H]6O)[C@@](C)(CO)[C@@H]5CC[C@]43C)[C@H]12` (stereo partly drawn), for which the inhibition result in the experiment with Staphylococcus aureus [1], in the experiment on Enterococcus faecalis [2], with Escherichia coli [3], with Pseudomonas aeruginosa [4] and with Enterococcus faecalis [5] was “Active” each time.
With `CC1(C)CC[C@]2(C(=O)O)CC[C@]3(C)C(=CC[C@@H]4[C@@]5(C)C[C@@H](O)[C@H](O)[C@@](C)(CO)[C@@H]5CC[C@]43C)[C@@H]2C1` [ARJUNOLIC ACID], the minimum inhibitory concentration (MIC) in the experiment on Staphylococcus aureus [6] was 64 µg/mL; with Enterococcus faecalis [7] it was 64 µg/mL; in the experiment with Escherichia coli [8], > 128 µg/mL; in the experiment with Pseudomonas aeruginosa [9] it was > 128 µg/mL.
On to `C[C@H]1[C@H](C)CC[C@]2(C(=O)O)CC[C@]3(C)C(=CC[C@@H]4[C@@]5(C)C[C@@H](O)[C@H](O)[C@@](C)(CO)[C@@H]5CC[C@]43C)[C@H]12` [ASIATIC ACID], for which the MIC with Staphylococcus aureus [6] was > 128 µg/mL; in the experiment on Enterococcus faecalis [7], 128 µg/mL; with Escherichia coli [8] it was > 128 µg/mL; against Pseudomonas aeruginosa [9], > 128 µg/mL.
On to `CC(C)(O/N=C(\C(=O)N[C@@H]1C(=O)N2C(C(=O)[O-])=C(C[n+]3ccccc3)CS[C@H]12)c1csc(N)n1)C(=O)O` [CEFTAZIDIME], for which the figures for the minimal inhibitory concentration (MIC) in the experiment with Escherichia coli [8] and in the experiment on Pseudomonas aeruginosa [9] were 10 µg/mL and 10 µg/mL (≈ 18.3 µM), respectively.
`C[C@H]1[C@H](C)CC[C@]2(C(=O)O)CC[C@]3(C)C(=CC[C@@H]4[C@@]5(C)C[C@@H](O)[C@H](O)C(C)(C)[C@@H]5CC[C@]43C)[C@H]12` [COROSOLIC ACID]: the MIC was 32 µg/mL in the experiment on Staphylococcus aureus [6], 32 µg/mL in the experiment on Enterococcus faecalis [7], > 128 µg/mL with Escherichia coli [8] and > 128 µg/mL in the experiment with Pseudomonas aeruginosa [9].
Consider `CC1(C)CC[C@]2(C(=O)O)CC[C@]3(C)C(=CC[C@@H]4[C@@]5(C)C[C@@H](O)[C@H](O)C(C)(C)[C@@H]5CC[C@]43C)[C@@H]2C1` [MASLINIC ACID], for which the minimal inhibitory concentration (MIC) in the experiment on Staphylococcus aureus [6] was 64 µg/mL; in the experiment with Enterococcus faecalis [7] it was 16 µg/mL; in the experiment on Escherichia coli [8], > 128 µg/mL; in the experiment with Pseudomonas aeruginosa [9] it was > 128 µg/mL.
As for `CC1(C)CC[C@]2(C(=O)O)CC[C@]3(C)C(=CC[C@@H]4[C@@]5(C)CC[C@H](O)C(C)(C)[C@@H]5CC[C@]43C)[C@@H]2C1` [OLEANOLIC_ACID], the MIC in the experiment with Staphylococcus aureus [6] is > 128 µg/mL; in the experiment on Enterococcus faecalis [7], 16 µg/mL; in the experiment with Escherichia coli [8], > 128 µg/mL; with Pseudomonas aeruginosa [9], > 128 µg/mL.
`C[C@H]1[C@H](C)CC[C@]2(C(=O)O)CC[C@]3(C)C(=CC[C@@H]4[C@@]5(C)CC[C@H](O)C(C)(C)[C@@H]5CC[C@]43C)[C@H]12` [URSOLIC ACID]: the minimal inhibitory concentration (MIC) with Staphylococcus aureus [6] is 128 µg/mL; with Enterococcus faecalis [7], 16 µg/mL; in the experiment with Escherichia coli [8] it was > 128 µg/mL; in the experiment on Pseudomonas aeruginosa [9], > 128 µg/mL.
`CN[C@H](CC(C)C)C(=O)N[C@H]1C(=O)N[C@@H](CC(N)=O)C(=O)N[C@H]2C(=O)N[C@H]3C(=O)N[C@H](C(=O)N[C@H](C(=O)O)c4cc(O)cc(O)c4-c4cc3ccc4O)[C@H](O)c3ccc(c(Cl)c3)Oc3cc2cc(c3O[C@@H]2O[C@H](CO)[C@@H](O)[C@H](O)[C@H]2O[C@H]2C[C@](C)(N)[C@H](O)[C@H](C)O2)Oc2ccc(cc2Cl)[C@H]1O` [VANCOMYCIN]: the MIC in the experiment on Staphylococcus aureus [6] and in the experiment on Enterococcus faecalis [7] was 2.5 µg/mL each time.

For orientation: MIC means the lowest concentration found to suppress growth.
